Calls of active or inactive are those of the source. No cut-off for these calls is given here.
What was measured:
[1] = test system: Rattus norvegicus; experiment: Stimulation of dopamine receptor in sc dosed Sprague-Dawley rat assessed as reduction in Dopa accumulation in limbic forebrain by spectrofluorimetry; type: functional; conditions: Limbic system, read-out: ID50 (the source's name)
Method in brief: (§1)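 Pooled regions from two brains went to perchloric acid extraction, cation exchange and Dopa spectrofluorimetry. Dose giving 50% Dopa decrease came from least-squares double-reciprocal plots (1/% change vs 1/dose).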

[2] = test system: Rattus norvegicus; experiment: Stimulation of dopamine receptor in sc dosed Sprague-Dawley rat assessed as reduction in Dopa accumulation in straitum by spectrofluorimetry; type: functional; conditions: read-out: ID50 (the source's name); method in brief: as §1
[3] = test system: Rattus norvegicus; experiment: Effect on motor activity in reserpinized Sprague-Dawley rat assessed as stereotyped movements at 20 umolkg, sc measured every 5 mins for 2 hrs by motility meter method; type: functional, organism-based
Method in brief: (§2)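 Male Sprague-Dawley rats (200–350 g) were given reserpine 10 mg/kg ip 6 h before testing. Drug in 0.9% saline (neutral pH, 10 mL/kg) was given at 20 μmol/kg sc in the neck or 200 μmol/kg po by stomach tube. Rats were caged singly in motility meters at once, with counts recorded per 5-min period over 2 h; means n = 4-5.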

[4] = test system: Rattus norvegicus; experiment: Effect on motor activity in reserpinized Sprague-Dawley rat assessed as stereotyped movements at 200 umolkg, po measured every 5 mins for 2 hrs by motility meter method; type: functional, organism-based; method in brief: as §2
[5] = test system: Rattus norvegicus; experiment: Stimulation of dopamine receptor in Sprague-Dawley rat assessed as reduction in Dopa accumulation in at 1 mg/kg, sc by spectrofluorimetry; type: functional, organism-based; set-up: dose 1 mg/kg
[6] = test system: Rattus norvegicus; experiment: Effect on motor activity in reserpinized Sprague-Dawley rat assessed as stereotyped movements at 20 umolkg, sc measured up to 10 mins by motility meter method; type: functional, organism-based; method in brief: as §2
[7] = test system: Rattus norvegicus; experiment: Effect on motor activity in reserpinized Sprague-Dawley rat assessed as stereotyped movements at 2 umolkg, sc measured every 5 mins for 2 hrs by motility meter method; type: functional, organism-based
Method in brief: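 Male Sprague-Dawley rats (200–350 g) given reserpine 10 mg/kg ip 6 h before testing. Drug dissolved in saline (0.9%), neutral pH, 10 mL/kg, injected sc in the neck. Each rat then placed alone in a test cage inside a motility meter. Counts were recorded per 5-min period for 2 h, with gross behavior watched through a mirror. Means, n = 4-5.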

Compound | ED50 [1] [µmol/kg] | ED50 [2] [µmol/kg] | Activity [3] | Activity [4] | Activity [5] | Activity [6] | Activity [7]
CCCN(CCC)CCc1ccc(OC(=O)C(C)(C)C)c(OC(=O)C(C)(C)C)c1 | 28 | 33 | Active | inactive | – | – | –
CC(N)Cc1ccccc1 (configuration not stated) | – | – | – | – | inactive | – | –
CCCCN(CCCC)CCc1ccc(OC(=O)C(C)(C)C)c(OC(=O)C(C)(C)C)c1 | > 180 | > 180 | inactive | inactive | – | – | –
CN(C)CCc1ccc(OC(=O)C(C)(C)C)c(OC(=O)C(C)(C)C)c1 | > 45 | > 45 | inactive | inactive | – | – | –
CCN(CC)CCc1ccc(OC(=O)C(C)(C)C)c(OC(=O)C(C)(C)C)c1 | > 27 | > 27 | inactive | inactive | – | – | –
CCCN(CCC)CCc1cccc(OC)c1 | > 45 | > 45 | inactive | inactive | – | – | –
CCCN(CCC)CCc1cccc(OC(=O)C(C)(C)C)c1 | 2.7 | 1.8 | Active | inactive | – | inactive | –
CN1CCc2cccc3c2[C@H]1Cc1ccc(O)c(O)c1-3 [APOMORPHINE] | 0.23 | 0.23 | – | – | – | – | Active
CN1CCc2cccc3c2[C@H]1Cc1ccc(OC(=O)C(C)(C)C)c(OC(=O)C(C)(C)C)c1-3 | – | – | – | – | – | – | Active
CCCN(CCC)CCc1ccc(O)c(O)c1 | 25 | 20 | – | inactive | – | – | –
CCCN(CCC)CCc1cccc(O)c1 | 5.7 | 1.8 | Active | inactive | – | – | –

From ChEMBL document CHEMBL3244152, “Pivaloyl esters of N,N-dialkylated dopamine congeners. Central dopamine-receptor stimulating activity” (1978)
